Calls of active or inactive are those of the source. The rule behind the calls is not given here.
Assays:
Rattus norvegicus [1] = assay: Anticonvulsant activity in po dosed Sprague-Dawley albino rat assessed as protection against subcutaneous metrazol-induced seizures; format: functional
Method in brief: (§1)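 Quantitative testing: rats dosed orally or ip in MES and scMet tests, and mice dosed ip, including the 6 Hz (32 mA) psychomotor seizure test. ED50 and TD50 were reported in mg/kg with ranges in parentheses. Protective index was calculated as TD50/ED50.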

Rattus norvegicus [2] = assay: Neurotoxicity in pilocarpine-induced status epilepticus Sprague-Dawley albino rat model assessed as minimal motor impairment at 30 mg/kg, ip after 1 hr by rotarod test; format: toxicity, organism-based; parameters: dose 30 mg/kg, route intraperitoneal; conditions: in vivo
Method in brief: (§2)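 Rat pilocarpine status epilepticus model: test carbamate given at 0 or 30 min after the first observed Racine stage 3 motor seizure, which marks SE onset. Neurotoxicity was scored within the same model.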

Rattus norvegicus [3] = assay: Neurotoxicity in pilocarpine-induced status epilepticus Sprague-Dawley albino rat model assessed as minimal motor impairment at 300 mg/kg, ip after 0.5 hrs by rotarod test; format: toxicity, organism-based; parameters: dose 300 mg/kg, route intraperitoneal; conditions: in vivo; method in brief: as §2
Rattus norvegicus [4] = assay: Neurotoxicity in pilocarpine-induced status epilepticus Sprague-Dawley albino rat model assessed as minimal motor impairment at 100 mg/kg, ip after 0.5 hrs by rotarod test; format: toxicity, organism-based; parameters: dose 100 mg/kg, route intraperitoneal; conditions: in vivo
Rattus norvegicus [5] = assay: Neurotoxicity in pilocarpine-induced status epilepticus Sprague-Dawley albino rat model assessed as minimal motor impairment at 300 mg/kg, ip after 2 hrs by rotarod test; format: toxicity, organism-based; parameters: dose 300 mg/kg, route intraperitoneal; conditions: in vivo; method in brief: as §2
Mus musculus [6] = assay: Anticonvulsant activity in albino CF1 mouse assessed as protection against subcutaneous metrazol-induced seizures at 30 mg/kg, ip after 0.5 hrs; format: functional, organism-based; parameters: dose 30 mg/kg
Method in brief: (§3)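 Mice dosed ip at 30, 100 or 300 mg/kg, then tested 0.5 h and 4 h after administration in the MES or scMet test. Protection was recorded as animals protected over animals tested. Neurotoxicity was recorded as motor impairment or sedation, as animals affected over animals tested.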

Rattus norvegicus [7] = assay: Anticonvulsant activity in Sprague-Dawley albino rat assessed as protection against maximal electroshock-induced seizures at 30 mg/kg, po after 30 mins; format: functional, organism-based; parameters: dose 30 mg/kg
Method in brief: (§4)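 Rats dosed orally. Anti-MES protection was scored as animals protected over animals tested at each time after dosing. Neurotoxicity was scored as motor impairment or sedation, as animals affected over animals tested.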

Rattus norvegicus [8] = assay: Neurotoxicity in pilocarpine-induced status epilepticus Sprague-Dawley albino rat model assessed as minimal motor impairment at 100 mg/kg, ip after 2 hrs by rotarod test; format: toxicity, organism-based; parameters: dose 100 mg/kg, route intraperitoneal; conditions: in vivo
Mus musculus [9] = assay: Anticonvulsant activity in albino CF1 mouse assessed as protection against maximal electroshock-induced seizures at 300 mg/kg, ip after 0.5 hrs; format: functional, organism-based; parameters: dose 300 mg/kg; method in brief: as §3
Rattus norvegicus [10] = assay: Neurotoxicity in pilocarpine-induced status epilepticus Sprague-Dawley albino rat model assessed as minimal motor impairment at 30 mg/kg, ip after 0.25 hr by rotarod test; format: toxicity, organism-based; parameters: dose 30 mg/kg, route intraperitoneal; conditions: in vivo; method in brief: as §2
Rattus norvegicus [11] = assay: Anticonvulsant activity in Sprague-Dawley albino rat assessed as protection against maximal electroshock-induced seizures at 30 mg/kg, po after 2 hrs; format: functional, organism-based; parameters: dose 30 mg/kg; method in brief: as §4
Rattus norvegicus [12] = assay: Neurotoxicity in Sprague-Dawley albino rat assessed as minimal motor impairment at 30 mg/kg, po by rotarod test; format: toxicity, organism-based; parameters: dose 30 mg/kg, route oral; conditions: in vivo; method in brief: as §4
Mus musculus [13] = assay: Anticonvulsant activity in albino CF1 mouse assessed as protection against subcutaneous metrazol-induced seizures at 100 mg/kg, ip after 4 hrs; format: functional, organism-based; parameters: dose 100 mg/kg; method in brief: as §3
Mus musculus [14] = assay: Anticonvulsant activity in albino CF1 mouse assessed as protection against subcutaneous metrazol-induced seizures at 30 mg/kg, ip after 4 hrs; format: functional, organism-based; parameters: dose 30 mg/kg; method in brief: as §3
Rattus norvegicus [15] = assay: Neurotoxicity in pilocarpine-induced status epilepticus Sprague-Dawley albino rat model assessed as minimal motor impairment at 30 mg/kg, ip after 2 hrs by rotarod test; format: toxicity, organism-based; parameters: dose 30 mg/kg, route intraperitoneal; conditions: in vivo; method in brief: as §2
Mus musculus [16] = assay: Anticonvulsant activity in albino CF1 mouse assessed as protection against maximal electroshock-induced seizures at 300 mg/kg, ip after 4 hrs; format: functional, organism-based; parameters: dose 300 mg/kg; method in brief: as §3
Rattus norvegicus [17] = assay: Neurotoxicity in pilocarpine-induced status epilepticus Sprague-Dawley albino rat model assessed as minimal motor impairment at 30 mg/kg, ip after 4 hrs by rotarod test; format: toxicity, organism-based; parameters: dose 30 mg/kg, route intraperitoneal; conditions: in vivo; method in brief: as §2
Rattus norvegicus [18] = assay: Anticonvulsant activity in Sprague-Dawley albino rat assessed as protection against maximal electroshock-induced seizures at 30 mg/kg, po after 15 mins; format: functional, organism-based; parameters: dose 30 mg/kg; method in brief: as §4
Mus musculus [19] = assay: Anticonvulsant activity in albino CF1 mouse assessed as protection against maximal electroshock-induced seizures at 30 mg/kg, ip after 0.5 hrs; format: functional, organism-based; parameters: dose 30 mg/kg; method in brief: as §3
Rattus norvegicus [20] = assay: Neurotoxicity in pilocarpine-induced status epilepticus Sprague-Dawley albino rat model assessed as minimal motor impairment at 100 mg/kg, ip after 0.25 hr by rotarod test; format: toxicity, organism-based; parameters: dose 100 mg/kg, route intraperitoneal; conditions: in vivo
Rattus norvegicus [21] = assay: Neurotoxicity in pilocarpine-induced status epilepticus Sprague-Dawley albino rat model assessed as minimal motor impairment at 300 mg/kg, ip after 1 hr by rotarod test; format: toxicity, organism-based; parameters: dose 300 mg/kg, route intraperitoneal; conditions: in vivo; method in brief: as §2
Rattus norvegicus [22] = assay: Neurotoxicity in pilocarpine-induced status epilepticus Sprague-Dawley albino rat model assessed as minimal motor impairment at 100 mg/kg, ip after 4 hrs by rotarod test; format: toxicity, organism-based; parameters: dose 100 mg/kg, route intraperitoneal; conditions: in vivo
Rattus norvegicus [23] = assay: Anticonvulsant activity in Sprague-Dawley albino rat assessed as protection against maximal electroshock-induced seizures at 30 mg/kg, po after 4 hrs; format: functional, organism-based; parameters: dose 30 mg/kg; method in brief: as §4
Mus musculus [24] = assay: Neurotoxicity in albino CF1 mouse assessed as minimal motor impairment at 30 mg/kg, ip after 0.5 hrs by rotarod test; format: toxicity, organism-based; parameters: dose 30 mg/kg, route intraperitoneal; conditions: in vivo; method in brief: as §3
Mus musculus [25] = assay: Anticonvulsant activity in albino CF1 mouse assessed as protection against subcutaneous metrazol-induced seizures at 300 mg/kg, ip after 0.5 hrs; format: functional, organism-based; parameters: dose 300 mg/kg; method in brief: as §3
Rattus norvegicus [26] = assay: Neurotoxicity in pilocarpine-induced status epilepticus Sprague-Dawley albino rat model assessed as minimal motor impairment at 300 mg/kg, ip after 0.25 hr by rotarod test; format: toxicity, organism-based; parameters: dose 300 mg/kg, route intraperitoneal; conditions: in vivo; method in brief: as §2
Mus musculus [27] = assay: Anticonvulsant activity in albino CF1 mouse assessed as protection against maximal electroshock-induced seizures at 30 mg/kg, ip after 4 hrs; format: functional, organism-based; parameters: dose 30 mg/kg; method in brief: as §3
Mus musculus [28] = assay: Neurotoxicity in albino CF1 mouse assessed as minimal motor impairment at 300 mg/kg, ip after 4 hrs by rotarod test; format: toxicity, organism-based; parameters: dose 300 mg/kg, route intraperitoneal; conditions: in vivo; method in brief: as §3
Rattus norvegicus [29] = assay: Neurotoxicity in pilocarpine-induced status epilepticus Sprague-Dawley albino rat model assessed as minimal motor impairment at 300 mg/kg, ip after 4 hrs by rotarod test; format: toxicity, organism-based; parameters: dose 300 mg/kg, route intraperitoneal; conditions: in vivo; method in brief: as §2
Rattus norvegicus [30] = assay: Neurotoxicity in pilocarpine-induced status epilepticus Sprague-Dawley albino rat model assessed as minimal motor impairment at 100 mg/kg, ip after 1 hr by rotarod test; format: toxicity, organism-based; parameters: dose 100 mg/kg, route intraperitoneal; conditions: in vivo
Rattus norvegicus [31] = assay: Anticonvulsant activity in Sprague-Dawley albino rat assessed as protection against maximal electroshock-induced seizures at 30 mg/kg, po after 1 hr; format: functional, organism-based; parameters: dose 30 mg/kg; method in brief: as §4
Mus musculus [32] = assay: Anticonvulsant activity in albino CF1 mouse assessed as protection against maximal electroshock-induced seizures at 100 mg/kg, ip after 4 hrs; format: functional, organism-based; parameters: dose 100 mg/kg; method in brief: as §3
Mus musculus [33] = assay: Anticonvulsant activity in albino CF1 mouse assessed as protection against subcutaneous metrazol-induced seizures at 300 mg/kg, ip after 4 hrs; format: functional, organism-based; parameters: dose 300 mg/kg; method in brief: as §3
Rattus norvegicus [34] = assay: Neurotoxicity in pilocarpine-induced status epilepticus Sprague-Dawley albino rat model assessed as minimal motor impairment at 30 mg/kg, ip after 0.5 hrs by rotarod test; format: toxicity, organism-based; parameters: dose 30 mg/kg, route intraperitoneal; conditions: in vivo; method in brief: as §2
Mus musculus [35] = assay: Anticonvulsant activity in albino CF1 mouse assessed as protection against subcutaneous metrazol-induced seizures at 100 mg/kg, ip after 0.5 hrs; format: functional, organism-based; parameters: dose 100 mg/kg; method in brief: as §3
Rattus norvegicus [36] = assay: Protective index, ratio of TD50 for po dosed Sprague-Dawley albino rat by rotarod test to ED50 for po dosed Sprague-Dawley albino rat by subcutaneous metrazol seizures test; format: functional
Method in brief: (§5)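 Protective index calculated as TD50/ED50, with TD50 and ED50 taken from the same species and dosing route.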

[37] = Neurotoxicity in po dosed Sprague-Dawley albino rat assessed as minimal motor impairment by rotarod test; format: toxicity, organism-based; conditions: in vivo
Method in brief: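 Rats dosed orally; 4 rats per time point after dosing. Neurotoxicity was scored as motor impairment or sedation and reported as number of animals affected over number tested.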

Rattus norvegicus [38] = assay: Anticonvulsant activity in po dosed Sprague-Dawley albino rat assessed as protection against maximal electroshock-induced seizures; format: functional; method in brief: as §1
Rattus norvegicus [39] = assay: Protective index, ratio of TD50 for po dosed Sprague-Dawley albino rat by rotarod test to ED50 for po dosed Sprague-Dawley albino rat by maximal electroshock seizures test; format: functional; method in brief: as §5

Work on `CCCC(CCC)C(=O)O` [VALPROIC ACID] yielded an ED50 (Rattus norvegicus [1]) of 646 mg/kg.
For `CCCC(CCC)COC(=O)NC`, the Activity (Rattus norvegicus [2]) was “Non-toxic”, the Activity (Rattus norvegicus [3]) was “Toxic” and the Activity (Rattus norvegicus [4]) was “Toxic”. For the same compound, the Activity (Rattus norvegicus [5]) was “Toxic”, the Activity (Mus musculus [6]) was “inactive” and the Activity (Rattus norvegicus [7]) was “inactive”. For the same compound, the Activity (Rattus norvegicus [8]) was “Non-toxic”, the Activity (Mus musculus [9]) was “Active” and the Activity (Rattus norvegicus [10]) was “Non-toxic”. For the same compound, the Activity (Rattus norvegicus [11]) was “inactive”, the Activity (Rattus norvegicus [12]) was “Non-toxic” and the Activity (Mus musculus [13]) was “inactive”. For the same compound, the Activity (Mus musculus [14]) was “inactive”, the Activity (Rattus norvegicus [15]) was “Non-toxic” and the Activity (Mus musculus [16]) was “Active”. For the same compound, the Activity (Rattus norvegicus [17]) was “Non-toxic”, the Activity (Rattus norvegicus [18]) was “inactive” and the Activity (Mus musculus [19]) was “inactive”. The Activity (Rattus norvegicus [20]) was “Toxic”, the Activity (Rattus norvegicus [21]) was “Toxic” and the Activity (Rattus norvegicus [22]) was “Non-toxic”. For the same compound, the Activity (Rattus norvegicus [23]) was “inactive”, the Activity (Mus musculus [24]) was “Non-toxic” and the Activity (Mus musculus [25]) was “Active”. For the same compound, the Activity (Rattus norvegicus [26]) was “Toxic”, the Activity (Mus musculus [27]) was “inactive” and the Activity (Mus musculus [28]) was “Non-toxic”. For the same compound, the Activity (Rattus norvegicus [29]) was “Toxic”, the Activity (Rattus norvegicus [30]) was “Toxic” and the Activity (Rattus norvegicus [31]) was “inactive”. The Activity (Mus musculus [32]) was “inactive”, the Activity (Mus musculus [33]) was “inactive” and the Activity (Rattus norvegicus [34]) was “Non-toxic”. The Activity (Mus musculus [35]) was “inactive”.
For `NC(=O)OC[C@@H](O)c1ccccc1Cl` [CARISBAMATE], the “Ratio TD50/ED50” value (Rattus norvegicus [36]) was 2.4, the ED50 (Rattus norvegicus [1]) was 58 mg/kg and the TD50 [37] was 137 mg/kg. For the same compound, the ED50 (Rattus norvegicus [38]) was 8 mg/kg and the “Ratio TD50/ED50” value (Rattus norvegicus [39]) was 18.

Source: ChEMBL document CHEMBL2086252, “Syntheses and evaluation of anticonvulsant activity of novel branched alkyl carbamates” (J Med Chem, 2012)
